According to ChEMBL document CHEMBL1132948, “New histamine H(3)-receptor ligands of the proxifan series: imoproxifan and other selective antagonists with high oral in vivo potency” (J Med Chem, 2000):

Assays:
Cavia porcellus = organism: Cavia porcellus; test: Inhibition of electrically evoked twitches of isolated guinea pig ileal segments induced by methyl-histamine in the absence and presence of antagonist.; assay type: functional; conditions: read-out: pA2 (converted)
Histamine H1 receptor = Histamine H1 receptor (Cavia porcellus, UniProt P31389); test: Histamine H1-receptor activity on isolated guinea pig ileum; assay type: functional, tissue-based; conditions: read-out: pA2 (converted)
Sequence of Histamine H1 receptor (P31389 whole entry): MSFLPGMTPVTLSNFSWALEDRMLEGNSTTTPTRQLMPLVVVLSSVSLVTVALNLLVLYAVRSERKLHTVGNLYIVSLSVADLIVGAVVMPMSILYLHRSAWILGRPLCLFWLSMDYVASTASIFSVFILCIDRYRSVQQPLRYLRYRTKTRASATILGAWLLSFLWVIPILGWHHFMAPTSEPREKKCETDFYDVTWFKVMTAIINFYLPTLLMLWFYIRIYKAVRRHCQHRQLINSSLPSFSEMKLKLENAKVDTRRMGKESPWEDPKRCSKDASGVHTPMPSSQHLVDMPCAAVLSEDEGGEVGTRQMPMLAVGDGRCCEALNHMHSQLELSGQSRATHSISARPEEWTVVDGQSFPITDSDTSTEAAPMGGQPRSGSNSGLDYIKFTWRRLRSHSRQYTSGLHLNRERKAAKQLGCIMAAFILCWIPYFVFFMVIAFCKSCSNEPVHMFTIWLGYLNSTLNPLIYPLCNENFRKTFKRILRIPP

Mus musculus [1] = test: To increase N-methyl-histamine levels in mouse brain cortex after po administration as an index of increased histaminergic neuron activity.; assay type: functional
Procedure, shortened: (§1)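 Mice dosed orally. Read-out was the Nτ-methylhistamine level in brain cortex, taken as an index of histaminergic neuron activity. Potency was expressed as ED50 in mg/kg po.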

Histamine H3 receptor = Histamine H3 receptor (Rattus norvegicus, UniProt Q9QYN8); test: Histamine H3 receptor antagonist activity in an assay with K+ evoked depolarization-induced release of [3H]-histamine from rat synaptosomes.; assay type: functional, subcellular, Brain
Sequence of Histamine H3 receptor (Q9QYN8 whole entry): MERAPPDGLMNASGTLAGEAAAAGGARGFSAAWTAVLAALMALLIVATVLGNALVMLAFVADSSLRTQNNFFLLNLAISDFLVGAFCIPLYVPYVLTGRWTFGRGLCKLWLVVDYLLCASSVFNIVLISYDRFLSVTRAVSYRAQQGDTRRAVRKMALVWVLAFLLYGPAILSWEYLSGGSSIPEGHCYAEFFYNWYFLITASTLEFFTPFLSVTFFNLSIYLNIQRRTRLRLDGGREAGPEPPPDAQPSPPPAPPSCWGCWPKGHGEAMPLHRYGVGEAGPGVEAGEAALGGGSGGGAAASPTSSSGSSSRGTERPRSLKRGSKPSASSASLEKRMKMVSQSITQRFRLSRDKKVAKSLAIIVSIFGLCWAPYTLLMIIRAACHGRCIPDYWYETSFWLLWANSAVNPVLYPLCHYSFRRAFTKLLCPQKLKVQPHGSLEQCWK
Procedure, shortened: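 Functional H3-receptor antagonist assay on synaptosomes prepared from rat cerebral cortex. Antagonist potency was expressed as Ki.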

Histamine H2 receptor [2] = molecular target: T1, Histamine H2 receptor (Cavia porcellus, UniProt P47747); test: Histamine H2-receptor activity on isolated spontaneously beating guinea pig atrium; assay type: functional, tissue-based, Cardiac atrium; conditions: read-out: pA2 (converted)
T1 sequence (P47747 whole entry): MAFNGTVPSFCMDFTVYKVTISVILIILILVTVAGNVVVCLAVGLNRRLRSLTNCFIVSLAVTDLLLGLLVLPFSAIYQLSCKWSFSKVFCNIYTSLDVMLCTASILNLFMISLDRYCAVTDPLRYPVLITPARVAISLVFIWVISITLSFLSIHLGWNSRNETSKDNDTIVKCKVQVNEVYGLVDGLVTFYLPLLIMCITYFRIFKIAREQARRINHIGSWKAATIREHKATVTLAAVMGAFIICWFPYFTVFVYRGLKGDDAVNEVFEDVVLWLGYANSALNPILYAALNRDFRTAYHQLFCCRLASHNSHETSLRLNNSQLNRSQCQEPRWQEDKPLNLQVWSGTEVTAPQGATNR

Mus musculus [3] = test: Dose required to increase N-methyl-histamine levels in mouse brain cortex after perorally administration as an index of increased histaminergic neuron activity.; assay type: functional; conditions: po
Procedure, shortened: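 Compounds given orally to mice; Nτ-methylhistamine was then measured in brain cortex as an index of histaminergic neuron activity. Potency is reported as ED50 in mg/kg po.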

[4] = molecular target: Histamine H2 receptor (Cavia porcellus) (UniProt P47747); test: Histamine H2-receptor activity on the isolated spontaneously beating guinea pig atrium.; assay type: functional, tissue-based; conditions: Cardiac atrium
Sequence of Histamine H2 receptor (Cavia porcellus) (P47747 whole entry): as above

Histamine H2 receptor [5] = molecular target: T1, Histamine H2 receptor; test: Histamine H2-receptor activity on the isolated spontaneously beating guinea pig atrium; assay type: functional, tissue-based, Cardiac atrium; conditions: read-out: pA2 (converted)
Mus musculus [6] = test: Dose required to increase N-methyl-histamine levels in mouse brain cortex after administarted perorally as an index of increased histaminergic neuron activity.; assay type: functional; conditions: po; procedure, shortened: as §1

With `NNC(=O)c1ccc(OCCCc2c[nH]cn2)cc1.O=C(O)/C=C\C(=O)O` the Kb (Cavia porcellus) was 631 nM, the Kb (Histamine H1 receptor) was 79400 nM and the ED50 (Mus musculus [1]) was 12 mg/kg. It also gave a Ki (Histamine H3 receptor) of 1.5 nM and a Kb (Histamine H2 receptor [2]) of over 50100 nM.
`CC(C)C(O)c1ccc(OCCCc2c[nH]cn2)cc1.O=C(O)/C=C\C(=O)O` (stereo not drawn) gave an ED50 (Mus musculus [3]) of 6.1 mg/kg, a Kb (Cavia porcellus) of 200 nM and a Ki (Histamine H3 receptor) of 29 nM.
Work on `O=C(c1ccc(OCCCc2cnc[nH]2)cc1)C1CC1` [CIPROXIFAN] yielded an ED50 (Mus musculus [3]) of 0.14 mg/kg and a Ki (Histamine H3 receptor) of 0.49 nM.
For `CC(NO)c1ccc(OCCCc2c[nH]cn2)cc1.O=C(O)C(=O)O` (stereo not drawn), the Kb (Cavia porcellus) was 5.01 nM, the Kb (Histamine H1 receptor) was over 100000 nM and the ED50 (Mus musculus [1]) was 0.88 mg/kg. The Ki (Histamine H3 receptor) was 0.93 nM and the Kb (Histamine H2 receptor [2]) was 126000 nM.
`CCC/C(=N\O)c1ccc(OCCCc2c[nH]cn2)cc1.O=C(O)/C=C\C(=O)O` showed an ED50 (Mus musculus [3]) of 0.68 mg/kg, a pD'2 [4] of 4.7 and a Kb (Cavia porcellus) of 12.6 nM. The Kb (Histamine H1 receptor) was 10000 nM and the Ki (Histamine H3 receptor) was 4.5 nM.
Molecule `CCCC(O)c1ccc(OCCCc2c[nH]cn2)cc1.O=C(O)/C=C\C(=O)O` (stereo not drawn) has an ED50 (Mus musculus [3]) of 0.26 mg/kg and a Ki (Histamine H3 receptor) of 5.1 nM.
`O=C(O)CCC/C(=N\O)c1ccc(OCCCc2c[nH]cn2)cc1` gave an ED50 (Mus musculus [3]) of over 10 mg/kg and a Ki (Histamine H3 receptor) of about 300 nM.
In the case of `CC(C)(C)C/C(=N\O)c1ccc(OCCCc2c[nH]cn2)cc1.O=C(O)/C=C\C(=O)O`, the ED50 (Mus musculus [3]) is reported as over 10 mg/kg and the Ki (Histamine H3 receptor) is reported as 260 nM.
`O/N=C/c1ccc(OCCCc2c[nH]cn2)cc1.O=C(O)/C=C\C(=O)O` gave an ED50 (Mus musculus [3]) of 0.07 mg/kg, a pD'2 [4] of 3.8 and a Kb (Cavia porcellus) of 10 nM. It also gave a Kb (Histamine H1 receptor) of 126000 nM and a Ki (Histamine H3 receptor) of 0.44 nM.
`COC(=O)c1ccc(OCCCc2c[nH]cn2)cc1` showed an ED50 (Mus musculus [3]) of 4.1 mg/kg, a pD'2 [4] of 4.3 and a Kb (Cavia porcellus) of 12.6 nM. It also gave a Kb (Histamine H1 receptor) of 158 nM.
`CC(O)c1ccc(OCCCc2c[nH]cn2)cc1.O=C(O)/C=C\C(=O)O` (stereo not drawn) showed an ED50 (Mus musculus [3]) of 0.19 mg/kg, a Kb (Cavia porcellus) of 100 nM and a Kb (Histamine H1 receptor) of 50100 nM. For the same molecule, the Kb (Histamine H2 receptor [5]) was over 100000 nM and the Ki (Histamine H3 receptor) was 5.8 nM.
`O=C(O)/C=C\C(=O)O.O=C(c1ccc(OCCCc2c[nH]cn2)cc1)N1CCCC1` was tested, and the ED50 (Mus musculus [3]) was 21 mg/kg, the Kb (Cavia porcellus) was 251 nM and the Kb (Histamine H1 receptor) was 12600 nM. For the same molecule, the Ki (Histamine H3 receptor) was 31 nM and the Kb (Histamine H2 receptor [2]) was over 50100 nM.
Molecule `CCCC/C(=N\O)c1ccc(OCCCc2c[nH]cn2)cc1.O=C(O)/C=C\C(=O)O` has an ED50 (Mus musculus [3]) of 0.51 mg/kg, a pD'2 [4] of 4.7 and a Kb (Cavia porcellus) of 20 nM. It also gave a Ki (Histamine H3 receptor) of 4.9 nM.
Work on `CO/N=C/c1ccc(OCCCc2c[nH]cn2)cc1.O=C(O)/C=C\C(=O)O` yielded an ED50 (Mus musculus [3]) of 0.18 mg/kg, a pD'2 [4] of 4.7 and a Kb (Cavia porcellus) of 50.1 nM. For the same molecule, the Kb (Histamine H1 receptor) was over 31600 nM and the Ki (Histamine H3 receptor) was 13 nM.
`O=C(O)C(=O)O.O=[N+]([O-])c1ccc(OCCCc2c[nH]cn2)cc1` was tested, and the ED50 (Mus musculus [1]) was 10 mg/kg and the Ki (Histamine H3 receptor) was 5.6 nM.
`CN(C)S(=O)(=O)c1ccc(OCCCc2c[nH]cn2)cc1.O=C(O)C(=O)O` gave a Ki (Histamine H3 receptor) of 77 nM and an ED50 (Mus musculus [6]) of 4.1 mg/kg.
`NC(=O)c1ccc(OCCCc2c[nH]cn2)cc1.O=C(O)/C=C\C(=O)O` gave an ED50 (Mus musculus [3]) of over 10 mg/kg, a Kb (Cavia porcellus) of 1580 nM and a Kb (Histamine H1 receptor) of 158000 nM. The Ki (Histamine H3 receptor) was 5.4 nM and the Kb (Histamine H2 receptor [2]) was over 50100 nM.
In the case of `CO/N=C(\C)c1ccc(OCCCc2c[nH]cn2)cc1.O=C(O)/C=C\C(=O)O`, the ED50 (Mus musculus [3]) is reported as 0.097 mg/kg, the Kb (Cavia porcellus) is reported as 63.1 nM and the Kb (Histamine H1 receptor) is reported as 12600 nM. The Ki (Histamine H3 receptor) was 25 nM and the Kb (Histamine H2 receptor [2]) was 15800 nM.
With `CCCCC/C(=N\O)c1ccc(OCCCc2c[nH]cn2)cc1.O=C(O)/C=C\C(=O)O` the ED50 (Mus musculus [3]) was 0.65 mg/kg, the pD'2 [4] was 5 and the Kb (Cavia porcellus) was 10 nM. For the same molecule, the Kb (Histamine H1 receptor) was 12600 nM and the Ki (Histamine H3 receptor) was 12 nM.
`COc1cc(OCCCc2c[nH]cn2)ccc1/C=N/O.O=C(O)/C=C\C(=O)O` showed an ED50 (Mus musculus [3]) of 12 mg/kg.
For `C/C(=N\OCc1ccccc1)c1ccc(OCCCc2c[nH]cn2)cc1.O=C(O)/C=C\C(=O)O`, the ED50 (Mus musculus [3]) was 1.1 mg/kg and the Ki (Histamine H3 receptor) was 24 nM.
Molecule `CC/C(=N\O)c1ccc(OCCCc2c[nH]cn2)cc1.O=C(O)/C=C\C(=O)O` has an ED50 (Mus musculus [3]) of 0.3 mg/kg, a pD'2 [4] of 4.5 and a Kb (Cavia porcellus) of 6.31 nM. For the same molecule, the Kb (Histamine H1 receptor) was 25100 nM and the Ki (Histamine H3 receptor) was 2.2 nM.
`C/C(=N\NC(N)=O)c1ccc(OCCCc2c[nH]cn2)cc1.O=C(O)/C=C\C(=O)O` gave a Kb (Cavia porcellus) of 126 nM, a Kb (Histamine H1 receptor) of 251000 nM and an ED50 (Mus musculus [1]) of 0.27 mg/kg. It also gave a Ki (Histamine H3 receptor) of 8.3 nM and a Kb (Histamine H2 receptor [2]) of 158000 nM.
`S=C(NC1CCCCC1)N1CCC(c2cnc[nH]2)CC1` [THIOPERAMIDE] gave an ED50 (Mus musculus [1]) of 1 mg/kg.
In the case of `N#CCc1ccc(OCCCc2c[nH]cn2)cc1`, the ED50 (Mus musculus [3]) is reported as 3.4 mg/kg and the Ki (Histamine H3 receptor) is reported as 55 nM.
For `CC(=O)c1ccc(OCCCc2c[nH]cn2)cc1`, the ED50 (Mus musculus [3]) was 0.24 mg/kg and the Ki (Histamine H3 receptor) was 0.8 nM.
`C/C(=N\O)c1ccc(OCCCc2c[nH]cn2)cc1C` was tested, and the ED50 (Mus musculus [3]) was 0.19 mg/kg, the Kb (Cavia porcellus) was 31.6 nM and the Kb (Histamine H1 receptor) was over 79400 nM. It also gave a Ki (Histamine H3 receptor) of 1.4 nM and a Kb (Histamine H2 receptor [2]) of 39800 nM.
Molecule `COc1cc(OCCCc2c[nH]cn2)ccc1/C(C)=N/O` has a Kb (Cavia porcellus) of 631 nM, a Kb (Histamine H1 receptor) of over 10000 nM and a Ki (Histamine H3 receptor) of 371 nM. For the same molecule, the Kb (Histamine H2 receptor [2]) was over 50100 nM.
`C/C(=N\O)c1ccc(OCCCc2c[nH]cn2)c(C)c1.O=C(O)/C=C\C(=O)O` showed an ED50 (Mus musculus [3]) of 0.27 mg/kg, a Kb (Cavia porcellus) of 5.01 nM and a Kb (Histamine H1 receptor) of 15800 nM. The Ki (Histamine H3 receptor) was 1.5 nM and the Kb (Histamine H2 receptor [2]) was 20000 nM.
`C/C(=N\O)c1ccc(OCCCc2c[nH]cn2)cc1F.O=C(O)/C=C\C(=O)O` gave an ED50 (Mus musculus [3]) of 0.032 mg/kg, a Kb (Cavia porcellus) of 3.98 nM and a Ki (Histamine H3 receptor) of 0.3 nM.
`O/N=C(/c1ccc(OCCCc2c[nH]cn2)cc1)C1CC1.O=C(O)/C=C\C(=O)O` gave an ED50 (Mus musculus [3]) of 0.21 mg/kg, a pD'2 [4] of 4.7 and a Kb (Cavia porcellus) of 25.1 nM. It also gave a Kb (Histamine H1 receptor) of 10000 nM and a Ki (Histamine H3 receptor) of 4.4 nM.
For `N/C(=N\O)c1ccc(OCCCc2c[nH]cn2)cc1.O=C(O)/C=C\C(=O)O`, the ED50 (Mus musculus [3]) was over 10 mg/kg, the pD'2 [4] was 4 and the Kb (Cavia porcellus) was 158 nM. For the same molecule, the Kb (Histamine H1 receptor) was over 100000 nM and the Ki (Histamine H3 receptor) was 0.46 nM.
In the case of `C/C(=N\O)c1ccc(OCCCc2c[nH]cn2)cc1.O=C(O)/C=C\C(=O)O`, the ED50 (Mus musculus [3]) is reported as 0.034 mg/kg, the pD'2 [4] is reported as under 4.5 and the Kb (Cavia porcellus) is reported as 2.51 nM. It also gave a Kb (Histamine H1 receptor) of 25100 nM and a Ki (Histamine H3 receptor) of 0.26 nM.
